Test results published in ChEMBL document CHEMBL3351472, “Synthesis and Biological Activity of 25-Hydroxy-2-methylene-vitamin D3 analogues monohydroxylated in the A-ring” (J Med Chem, 2014).

Legend:
[1] = system: Rattus norvegicus; assay: Effect on bone calcium mobilization in weanling Sprague-Dawley rat assessed as serum calcium level at 7020 pmol/day, ip administered as 4 consecutive daily doses measured 24 hrs after last dose (reference value: 4.2 to 4.9 mg/dL); type: functional
[2] = system: Rattus norvegicus; assay: Effect on intestinal calcium transport in weanling Sprague-Dawley rat assessed as increase in ratio of serosal to mucosal calcium level at 780 pmol/day, ip administered as 4 consecutive daily doses measured 24 hrs after last dose; type: functional
[3] = system: Rattus norvegicus; assay: Effect on intestinal calcium transport in weanling Sprague-Dawley rat assessed as increase in ratio of serosal to mucosal calcium level at 35100 pmol/day, ip administered as 4 consecutive daily doses measured 24 hrs after last dose; type: functional
[4] = target: T1, Vitamin D3 receptor (Rattus norvegicus) (UniProt P13053); assay: Ratio of 1alpha,25-(OH)2D3 ED50 to compound ED50 for VDR-mediated 24-hydroxylase gene expression in rat ROS 17/2.8 cells after 16 hrs by luciferase reporter assay; type: cell-based
T1 sequence (whole entry): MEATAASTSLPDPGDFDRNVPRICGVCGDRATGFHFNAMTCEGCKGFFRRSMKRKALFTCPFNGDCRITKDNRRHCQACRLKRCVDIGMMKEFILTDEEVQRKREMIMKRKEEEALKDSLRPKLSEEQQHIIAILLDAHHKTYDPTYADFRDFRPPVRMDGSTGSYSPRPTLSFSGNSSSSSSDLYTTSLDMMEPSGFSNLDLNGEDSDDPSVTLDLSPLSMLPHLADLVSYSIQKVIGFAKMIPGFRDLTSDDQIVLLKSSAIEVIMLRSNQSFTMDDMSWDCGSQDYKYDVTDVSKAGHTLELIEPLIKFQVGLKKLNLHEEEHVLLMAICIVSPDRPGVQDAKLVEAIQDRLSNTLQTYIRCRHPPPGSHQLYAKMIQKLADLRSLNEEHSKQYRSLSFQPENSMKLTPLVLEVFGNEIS
Method in brief: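 Rat osteosarcoma cells stably transfected with a 24-hydroxylase gene reporter plasmid were used as a transcription assay. ED₅₀ is the concentration raising luciferase activity by 50%, taken from dose−response curves. Each value is the ratio of the 1α,25-(OH)₂D₃ ED₅₀ to the analogue ED₅₀.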

[5] = system: Rattus norvegicus; assay: Effect on bone calcium mobilization in weanling Sprague-Dawley rat assessed as serum calcium level at 87 pmol/day, ip administered as 4 consecutive daily doses measured 24 hrs after last dose (reference value: 4.2 to 4.9 mg/dL); type: functional
[6] = system: Rattus norvegicus; assay: Effect on intestinal calcium transport in weanling Sprague-Dawley rat assessed as increase in ratio of serosal to mucosal calcium level at 87 pmol/day, ip administered as 4 consecutive daily doses measured 24 hrs after last dose; type: functional
[7] = system: HL-60; assay: Ratio of 1alpha,25-(OH)2D3 ED50 to compound ED50 for induction of human HL60 cell differentiation by nitro blue tetrazolium reduction assay; type: functional
Method in brief: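 HL-60 promyelocytes were scored for maturation to monocytes as the percentage of cells reducing nitro blue tetrazolium. ED₅₀, the concentration giving 50% maturation, was taken from dose−response curves. The experiment was run in duplicate twice. Each value is the mean of the 1α,25-(OH)₂D₃ ED₅₀ divided by the analogue ED₅₀.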

[8] = system: Rattus norvegicus; assay: Effect on intestinal calcium transport in weanling Sprague-Dawley rat assessed as increase in ratio of serosal to mucosal calcium level at 7020 pmol/day, ip administered as 4 consecutive daily doses measured 24 hrs after last dose; type: functional
[9] = target: T1, Vitamin D3 receptor (Rattus norvegicus); assay: Ratio of 1alpha,25-(OH)2D3 Ki to compound Ki for full-length recombinant rat vitamin D receptor after 30 mins by liquid scintillation counting
Method in brief: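 Competitive binding to VDR was run against radiolabeled 1α,25-(OH)₂D₃ at 1 nM. […] Duplicate determinations were made on two separate occasions. Each value is the mean of the 1α,25-(OH)₂D₃ Ki divided by the analogue Ki.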

[10] = system: Rattus norvegicus; assay: Effect on bone calcium mobilization in weanling Sprague-Dawley rat assessed as serum calcium level at 780 pmol/day, ip administered as 4 consecutive daily doses measured 24 hrs after last dose (reference value: 4.2 to 4.9 mg/dL); type: functional
[11] = system: Rattus norvegicus; assay: Effect on intestinal calcium transport in weanling Sprague-Dawley rat assessed as increase in ratio of serosal to mucosal calcium level at 32 pmol/day, ip administered as 4 consecutive daily doses measured 24 hrs after last dose; type: functional
[12] = system: Rattus norvegicus; assay: Effect on bone calcium mobilization in weanling Sprague-Dawley rat assessed as serum calcium level at 32 pmol/day, ip administered as 4 consecutive daily doses measured 24 hrs after last dose (reference value: 4.2 to 4.9 mg/dL); type: functional
[13] = system: Rattus norvegicus; assay: Effect on bone calcium mobilization in weanling Sprague-Dawley rat assessed as serum calcium level at 35100 pmol/day, ip administered as 4 consecutive daily doses measured 24 hrs after last dose (reference value: 4.2 to 4.9 mg/dL); type: functional

| Ratio ED50 [4] | Ratio Ki [9] | SMILES | Activity [1] | Ratio [2] | Ratio [3] | Activity [5] | Ratio [6] | Ratio ED50 [7] | Ratio [8] | Activity [10] | Ratio [11] | Activity [12] | Activity [13] |
| --- | --- | --- | --- | --- | --- | --- | --- | --- | --- | --- | --- | --- | --- |
| 0.07 | 0.1 | C=C1CC/C(=C\C=C2/CCC[C@]3(C)[C@@H]([C@@H](C)CCCC(C)(C)O)CC[C@@H]23)C[C@H]1O |  |  |  |  |  | 0.07 |  |  |  |  |  |
| 29 | 1 | C=C1[C@H](O)CC(=C/C=C2\CCC[C@]3(C)[C@@H]([C@@H](C)CCCC(C)(C)O)CC[C@@H]23)C[C@H]1O [DP001] |  |  |  |  |  | 25 |  |  |  |  |  |
| 2 | 0.5 | C=C1CC/C(=C/C=C2\CCC[C@]3(C)[C@@H]([C@@H](C)CCCC(C)(C)O)CC[C@@H]23)C[C@H]1O |  |  |  |  |  | 2.5 |  |  |  |  |  |
| 1 | 0.25 | C=C1CC/C(=C/C=C2\CCC[C@]3(C)[C@@H]([C@H](C)CCCC(C)(C)O)CC[C@@H]23)C(=C)[C@H]1O | 8.8 mg/dL | 11.8 | 11.3 | 4.5 mg/dL | 8.5 | 2 | 9.8 | 5.9 mg/dL |  |  | 8.2 mg/dL |

Further lines, the molecule ahead of its results:

| SMILES | Ratio ED50 [4] | Ratio Ki [9] | Activity [1] | Ratio [2] | Ratio [3] | Activity [5] | Ratio [6] | Ratio ED50 [7] | Ratio [8] | Activity [10] | Ratio [11] | Activity [12] | Activity [13] |
| --- | --- | --- | --- | --- | --- | --- | --- | --- | --- | --- | --- | --- | --- |
| C=C1CC(=C)[C@H](O)C/C1=C/C=C1\CCC[C@]2(C)[C@@H]([C@H](C)CCCC(C)(C)O)CC[C@@H]12 | 0.0005 | 0.05 | 8.2 mg/dL | 9.4 | 9.7 | 4.4 mg/dL | 5.7 | 0.005 | 10.2 | 5.4 mg/dL |  |  |  |
| C=C1CC/C(=C\C=C2/CCC[C@]3(C)[C@@H]([C@H](C)CCCC(C)(C)O)CC[C@@H]23)C[C@H]1O | 0.001 | 0.02 |  |  |  |  |  | 0.01 |  |  |  |  |  |
| C=C1CC/C(=C/C=C2\CCC[C@]3(C)[C@@H]([C@@H](C)CCCC(C)(C)O)CC[C@@H]23)C(=C)[C@H]1O | 1 | 0.33 |  | 12.6 |  | 4.9 mg/dL | 10.2 | 4 |  | 9.7 mg/dL | 7.9 | 4.8 mg/dL |  |
| C=C1CC/C(=C/C=C2\CCC[C@]3(C)[C@@H]([C@H](C)CCCC(C)(C)O)CC[C@@H]23)C[C@H]1O | 0.7 | 0.2 |  |  |  |  |  | 2.2 |  |  |  |  |  |
| C=C1CC(=C)[C@H](O)C/C1=C/C=C1\CCC[C@]2(C)[C@@H]([C@@H](C)CCCC(C)(C)O)CC[C@@H]12 | 0.2 | 0.33 |  | 14.3 |  | 4.8 mg/dL | 9.8 | 0.22 |  | 7.5 mg/dL | 9 | 4.3 mg/dL |  |
| C=C1/C(=C\C=C2/CCC[C@]3(C)[C@@H]([C@H](C)CCCC(C)(C)O)CC[C@@H]23)C[C@@H](O)C[C@@H]1O [CALCITRIOL] |  |  |  |  |  | 5 mg/dL |  |  |  | 7.5 mg/dL |  |  |  |
| C=C1CC[C@H](O)C/C1=C/C=C1\CCC[C@]2(C)[C@@H]([C@H](C)CCCC(C)(C)O)CC[C@@H]12 [CALCIFEDIOL ANHYDROUS] | 0.001 | 0.01 |  |  |  |  |  | 0.001 |  |  |  |  |  |
